# Bioassay records as filed in PubChem BioAssay.
# Neddyl block – blocks human cullin neddylation; 0.58% of 360,000 active; inhibition, % at 25 µM; TR-FRET cullin neddylation, biochemical; AID 651699; in the data active = inhibition above about 36%
# PfM18AAP inh – blocks P. falciparum M18 aspartyl aminopeptidase | recombinant PfM18AAP, H-Glu-NHMec fluorogenic cleavage | inhibition, % at 7.35 µM | 1.2% of 290,000 active | AID 1822;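 active = inhibition above the campaign mean inhibition over all tested compounds plus 3 SD, cut at about 28% in these data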;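 note: 0% = plate median of test compound wells and 100% = 2 mM ZnCl2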
# PfG6PD inh – PfG6PD (Plasmodium falciparum) enzyme inhibition; 0.78% of 350,000 active; PfGluPho enzyme, NADPH resazurin-diaphorase fluorescence; inhibition, % at 20 µM; AID 504690;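 active = inhibition reaching at least a set limit at 20 µM in the primary screen, cut at about 59% in these data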;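 note: 0% = DMSO wells with substrate and 100% = DMSO wells lacking glucose-6-phosphate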
# HKDC1 inhibitor – inhibitors of human hexokinase HKDC1; Q2TB90; recombinant HKDC1, G6PDH/diaphorase resazurin coupled fluorescence; inhibition, % at 20 µM; 0.16% of 340,000 active;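 active = inhibition above about 35% when tested at 20 µM, limit read from the data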;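 note: plate controls were DMSO wells with enzyme for no effect and DMSO wells lacking enzyme for full effect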
# Target sequence (Q2TB90 whole entry, looked up): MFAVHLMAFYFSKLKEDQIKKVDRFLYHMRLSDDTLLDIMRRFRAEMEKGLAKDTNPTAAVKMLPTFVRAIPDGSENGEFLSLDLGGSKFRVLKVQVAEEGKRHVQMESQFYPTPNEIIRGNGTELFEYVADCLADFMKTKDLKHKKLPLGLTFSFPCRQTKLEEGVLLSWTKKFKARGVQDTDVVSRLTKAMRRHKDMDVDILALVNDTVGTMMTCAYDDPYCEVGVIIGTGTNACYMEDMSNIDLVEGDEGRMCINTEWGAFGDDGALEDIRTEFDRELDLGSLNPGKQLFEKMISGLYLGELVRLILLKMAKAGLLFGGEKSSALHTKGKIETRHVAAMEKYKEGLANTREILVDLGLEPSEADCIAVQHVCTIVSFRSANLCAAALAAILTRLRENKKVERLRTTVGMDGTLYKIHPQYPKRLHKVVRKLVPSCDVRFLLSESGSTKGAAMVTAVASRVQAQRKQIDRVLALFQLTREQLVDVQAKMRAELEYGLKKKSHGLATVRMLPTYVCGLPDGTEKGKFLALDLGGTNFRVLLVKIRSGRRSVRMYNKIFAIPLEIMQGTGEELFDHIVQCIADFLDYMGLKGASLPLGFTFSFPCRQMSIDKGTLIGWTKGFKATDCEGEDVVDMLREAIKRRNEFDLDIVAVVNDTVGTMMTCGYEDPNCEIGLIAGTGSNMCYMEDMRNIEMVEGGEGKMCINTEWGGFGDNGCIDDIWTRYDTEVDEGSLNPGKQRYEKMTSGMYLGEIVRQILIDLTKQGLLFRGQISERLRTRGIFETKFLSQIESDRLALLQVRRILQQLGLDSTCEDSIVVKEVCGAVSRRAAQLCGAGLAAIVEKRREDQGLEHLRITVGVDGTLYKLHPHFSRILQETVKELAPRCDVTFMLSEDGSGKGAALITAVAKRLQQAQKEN
#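 System: Recombinant HKDC1 hexokinase | Amount: HKDC1 at 5 µg/mL | Reagent: Glucose with 1 mM ATP | Doses: Single 20 µM dose | Incubation: Reaction time 90 min, room temperature, protected from light | Signal: Coupled resazurin fluorescence, excitation 525 nm, emission 613 nm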
# PfGluPho conf – PfG6PD inhibition, single-dose confirmed; shares compounds with PfG6PD inh; recombinant PfGluPho, NADPH-diaphorase-resazurin fluorescence; inhibition, % at 20 µM; 34% of 2,400 active; AID 504753;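 active = inhibition of at least 50% at 20 µM in any single replicate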;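 note: 0% = DMSO with substrate and 100% = DMSO lacking glucose-6-phosphate substrate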
# Diaphorase 10uM – counter-screen for P. falciparum G6PD inhibitors: diaphorase inhibitors, oxidizers; inhibition, % at 20 µM; AID 504862; diaphorase-coupled resazurin reduction, fluorescence, NADPH 10 uM; 39% of 820 active; shares compounds with PfG6PD inh;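 active = average inhibition reaching 50% or more with the compound at 20 µM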;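 note: resorufin red fluorescence formed as diaphorase reduces resazurin using NADPH; 0% = DMSO with enzyme and 100% = DMSO without enzyme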
# Diaphorase 30uM – diaphorase inhibition or oxidation at 30 uM NADPH; inhibition, % at 20 µM; AID 504863; shares compounds with PfG6PD inh; 29% of 820 active; Diaphorase/resazurin coupled assay, resorufin fluorescence;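 active = inhibition averaging 50% or more, tested at 20 µM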;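 note: 0% = DMSO with enzyme and 100% = DMSO wells lacking diaphorase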
# * marks the source's active call; other numbers are inactive results; · = not tested or not shown. Hits are enriched below; roughly 2.2% of the tested compounds scored in any of these assays.
SMILES,Neddyl block,PfM18AAP inh,PfG6PD inh,HKDC1 inhibitor,PfGluPho conf,others
CCCCN(Cc1nc2ccccc2c(=O)[nH]1)C(=O)CN1C(=O)NC2(CCCCC2)C1=O,5,·,17,1,·,
O=[N+]([O-])c1ccc(Sc2ccncn2)c([N+](=O)[O-])c1,-24,·,18,·,·,
O=C(c1ccccc1Cl)N(C(=O)c1ccccc1Cl)c1nccc(-c2cccs2)n1,-33,-2,110*,8,69*,Diaphorase 10uM=73*;Diaphorase 30uM=65*
CCC(=O)Nc1ccc(N2CCOCC2)c(S(=O)(=O)Nc2ccc(Cl)cc2)c1,-16,·,61*,-1,36,
CCCCN1C(=O)C2ON(c3ccccc3C)C(c3ccco3)C2C1=O (stereo not given),5,-15,73*,3,19,
COc1ccccc1C(=O)N/N=C/c1ccc2c(c1)OCO2,1,-5,20,-5,·,
Cc1cccc(NC(=O)c2ccc(N3CCCCC3)c([N+](=O)[O-])c2)n1,-33,-4,98*,8,25,
O=[N+]([O-])c1ccc(C=Nc2cccc3ccccc23)s1,·,3,71*,21,18,
CCOC(=O)C(=NCC1CCCO1)NNc1ccccc1Cl (stereo not given),3,-6,10,-8,·,
Cc1ccc(-n2ccc(=O)c(C(=O)Nc3ccc(S(=O)(=O)Nc4nccs4)cc3)n2)cc1,-27,-5,-25,6,·,
CCOc1ccc(OCCCC(=O)ON=C(N)c2ccccc2C)cc1,8,·,9,5,·,
CSC1SCC2C(=O)N(C)C(C(C)C)C(=O)OCC(NC(=O)c3cnc4ccccc4n3)C(=O)NC(C)C(=O)N(C)C1C(=O)N(C)C(C(C)C)C(=O)OCC(NC(=O)c1cnc3ccccc3n1)C(=O)NC(C)C(=O)N2C (stereo not given),-13,·,59*,14,8,
O=C(Nc1ccc(N2CCOCC2)cc1)c1ccc2ncsc2c1,-6,·,66*,-4,22,
CCCCC(=O)N(C)c1c(C)nc2ccc(C(=O)N(C)Cc3ccco3)cn12,7,·,·,·,·,
CS(=O)(=O)c1ccc(N2CCN(S(=O)(=O)c3cccs3)CC2)c([N+](=O)[O-])c1,-16,·,5,0,·,
COc1cc(/C=C/C(=O)c2ccc([N+](=O)[O-])o2)ccc1O,-56,·,77*,34,60*,Diaphorase 10uM=40;Diaphorase 30uM=35
CCN(C(=O)COC(=O)CCC(=O)c1ccc(C)cc1)c1c(N)n(Cc2ccccc2)c(=O)[nH]c1=O,4,·,-4,-8,·,
Cc1[nH]c(-c2ccccn2)nc(=S)c1Cl,5,1,69*,4,5,
O=C(CCC(=O)Nc1ccc(Cl)cc1Cl)N/N=C/c1ccc([N+](=O)[O-])o1,1,9,62*,0,45,
O=C(NNc1ccc([N+](=O)[O-])cc1[N+](=O)[O-])c1ccco1,-81,15,12,1,·,
CN(c1ccc(C(=O)Nc2cccc(O)c2)cc1)S(=O)(=O)c1ccccc1,0,-2,59*,2,-2,
O=C(NNC(=O)C1CCN(c2ncccn2)CC1)c1ccc(F)cc1,17,-6,17,-3,·,
CC(=O)Nc1ccc2c(O)cc(S(=O)(=O)O)cc2c1,-6,·,26,10,·,
COc1cc(/C=C/c2ccc3cccc(O)c3n2)cc(Cl)c1OC,14,-4,73*,-2,-2,
O=[N+]([O-])c1ccc(NN=Cc2cccc3ccccc23)cc1,-16,·,11,-4,·,
SMILES,Neddyl block,PfM18AAP inh,PfG6PD inh,HKDC1 inhibitor,PfGluPho conf,others
Nc1ccc2c(c1)C(=O)C(=O)c1ccccc1-2,-120,12,108*,2,89*,Diaphorase 10uM=77*;Diaphorase 30uM=90*
Cc1ccc(N)cc1O,0,·,65*,18,37,
O=C(O)C(F)=C(c1ccccc1)c1ccccc1,5,·,-3,-6,·,
COc1ccc(N2C(=O)NC(NS(=O)(=O)c3ccccc3)(C(F)(F)F)C2=O)cc1 (stereo not given),-1,3,-12,-4,·,
O=C(CC(=O)Nc1cccc(Cl)c1)N/N=C\c1ccccc1,4,-1,84*,3,41,
COc1ccc(CNC(=O)c2sc(=S)n(-c3ccccc3)c2N)cc1,-3,-10,61*,-6,41,
O=C(O)c1ccc2cccc(O)c2n1,-5,6,66*,13,32,
COC1C=CC(CNC(=O)c2cc3c(=O)n4cccc(C)c4nc3n2C)(OC)O1 (stereo not given),·,0,79*,0,-7,
Cc1cc(O)c(C(C)C)cc1N=Cc1ccccc1O,-16,8,103*,21,46,
Cc1ccc(/C=N/NC(=O)c2cccc(S(=O)(=O)Nc3ccccc3Cl)c2)s1,-7,-8,94*,-9,80*,Diaphorase 10uM=76*;Diaphorase 30uM=61*
Cc1c2cc[n+](CCN3CCCCC3)cc2c(C)c2c1[nH]c1ccc(O)cc12,-6,·,87*,20,12,
Cc1cccc(C(=O)Nc2sc3c(c2C(=O)O)CCCC3)c1,36,-8,80*,6,53*,Diaphorase 10uM=47;Diaphorase 30uM=29
COc1ccc(NC(=O)CCNS(=O)(=O)c2cc(Br)ccc2Br)cc1S(N)(=O)=O,-1,0,-16,-2,·,
CC(C)(C)NC(=O)CSc1ccc(S(=O)(=O)N2CCOCC2)cn1,19,·,-16,-5,·,
O=C(CSc1ncn[nH]1)N1N=C2/C(=C/c3ccccc3)CCCC2C1c1ccccc1 (stereo not given),38,10,-4,0,·,
Cc1nn(C(C)C(=O)N2CCCC2)c(=O)c2nn(-c3ccccc3)c(C)c12 (stereo not given),16,-14,-3,-3,·,
NS(=O)(=O)c1ccc(NC(=O)COC(=O)c2ccc(S(=O)(=O)N3CCOCC3)cc2)cc1,10,·,1,-1,·,
CCN(CC)CCn1c2ccccc2c(=O)c2c(O)ccc(O)c21,-32,·,84*,14,98*,Diaphorase 10uM=31;Diaphorase 30uM=30
CC(C)(C)c1ccc(C(=O)CCC(=O)OCC(=O)NCCc2ccc(S(N)(=O)=O)cc2)cc1,-1,·,10,-3,·,
CCc1ccccc1NC(=O)NNC(=O)CCc1ccc(OC)cc1,0,1,-1,-4,·,
CC1(OC(=O)CCc2ccccc2)C(=O)C=C2C=C(c3ccc(C#N)cc3)N(C3CCCC3)C=C2C1=O (stereo not given),22,·,61*,19,19,
Cc1ccc(/C=[N+](\[O-])c2ccc(N(C)C)cc2)c2nsnc12,23,31*,64*,2,1,
Cc1ccc(NC(=O)c2cc(N3C(=O)C=CC3=O)ccc2Cl)cc1C,-2,8,77*,14,81*,Diaphorase 10uM=0;Diaphorase 30uM=-8
S=C(NCCN1CCOCC1)N/N=C/c1cccs1,-8,1,1,1,·,
O=C(Nc1ccnn1C1CCN(Cc2cc(Cl)ccc2O)CC1)C1CC1,-2,1,-5,3,·,
CCOc1ccc(OCCC(=O)Nc2cccc(S(=O)(=O)N3CCCC3)c2)cc1,13,·,12,0,·,
Cc1ccc(Nc2cc(C)nc(N3CCOCC3)n2)cc1,8,0,61*,0,12,
O=C(Nc1ccc2c(c1)OCCO2)c1cc2ccccc2o1,7,-4,72*,-9,28,
